Measurements from ChEMBL document CHEMBL2016575, “The chemical synthesis of metabolically stabilized 2-OMe-LPA analogues and preliminary studies of their inhibitory activity toward autotaxin” (Bioorg Med Chem Lett, 2012).
pIC50: −log10 of the molar value.

Assays:
[1] = molecular target: T1, Autotaxin (Homo sapiens, UniProt Q13822); assay: Inhibition of human recombinant autotaxin expressed in insect Sf9 cells using FS-3 as substrate at 1 uM preincubated for 10 mins prior substrate addition measured up to 60 mins by FRET-based analysis
[2] = molecular target: T1, Autotaxin; assay: Inhibition of human recombinant autotaxin expressed in insect Sf9 cells using FS-3 as substrate preincubated for 10 mins prior substrate addition measured up to 60 mins by FRET-based analysis
[3] = Metabolic stability of the compound assessed as reduction in dephosphorylation at […] after 24 hrs by phosphomolybdate blue assay in presence of bovine intestinal mucosal alkaline phosphatase; assay type: ADME; conditions: cattle, isolated protein
Procedure, shortened: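 Substrate incubated with the phosphatase at 37 °C for 24 h. Dephosphorylation is followed by quantifying liberated inorganic phosphate with a modified phosphomolybdate blue assay.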

inhibition [1] [%] | pIC50 [2] | Stability [3] | Compound
86.1 | 6.77 | Stable | CCCCCCCCCCCCCCCCCC(=O)OC[C@@H](O)CC(Br)P(=O)(O)O (stereo not given in full)
– | – | Unstable | CCCCCCCC/C=C\CCCCCCCC(=O)OC[C@@H](O)COP(=O)(O)O [LYSOPHOSPHATIDIC ACID]
81.3 | 6.66 | Stable | CCCCCCCC/C=C\CCCCCCCC(=O)OCC(COP(=O)(O)O)OC (stereo not given)
49.7 | 5.99 | – | CCCCCCCCCCCCCCCCCC(=O)OCC(COP(=O)(O)O)OC (stereo not given)
74.5 | 6.44 | – | CCCCCCCCCCCCCCCC(=O)OCC(COP(=O)(O)O)OC (stereo not given)
57.7 | 6.15 | – | CCCCCCCCCCCCCC(=O)OCC(COP(=O)(O)O)OC (stereo not given)
45.5 | 5.92 | – | CCCCCCCCCCCC(=O)OCC(COP(=O)(O)O)OC (stereo not given)

Compound | inhibition [1] [%] | pIC50 [2] | Stability [3]
CCCCCCCCCCCCCC(=O)OCC(COP(=O)(O)S)OC (stereo not given) | 62.3 | 6.22 | –
CCCCCCCCCCCC(=O)OCC(COP(=O)(O)S)OC (stereo not given) | 36.7 | 5.62 | –
CCCCCCCCCCCCCCCCCC(=O)OCC(COP(=O)(O)S)OC (stereo not given) | 35.5 | 5.62 | –
CCCCCCCCCCCCCCCC(=O)OCC(COP(=O)(O)S)OC (stereo not given) | 64.7 | 6.29 | –
CCCCCCCC/C=C\CCCCCCCC(=O)OCC(COP(=O)(O)S)OC (stereo not given) | 77.8 | 6.45 | –
